Test results from publication PMC7359938 (Clinical and Translational Science, 2020).

Experiments:
[1] = Safety and tolerability evaluation; format: in vivo, human
Procedure, shortened: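 Fasted healthy men and women (21) received a single oral 25 mg dose with 250 mL water in a double-blind two-period crossover (5-day inpatient stays, ≥7-day washout). Safety covered everyone given at least one dose. Twelve-lead ECG was taken predose and at 1, 2 and 24 h. Hematology, serum chemistry and urinalysis were done at admission and at ~24 and 72 h after ≥10 h fasting. Results were summarized by treatment.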

VMAT2 = conditions: in vitro, rats; ref Teva Pharmaceuticals, data on file; cited from earlier work
[2] = pivotal randomized controlled study; cited from earlier work
[3] = cited from earlier work
[4] = Study AUS‐SD‐809‐CTP‐06, single 25 mg dose

COc1cc2c(cc1OC)[C@H]1CC(=O)[C@H](CC(C)C)CN1CC2 (racemic) [Tetrabenazine, cis‐rac –1,3,4,6,7,11b‐hexahydro‐9,10‐dimethoxy‐3‐(2‐methylpropyl)2H‐benzo[a]quinolizin‐2‐one]
Reported events of dizziness ([1]; Study AUS‐SD‐809‐CTP‐06): three | Number of subjects with at least one treatment‐emergent adverse event (TEAE) [1, 4]: 9 | Percentage of subjects with at least one treatment‐emergent adverse event (TEAE) [1, 4]: 45% | Subjects with headache [1, 4]: 15% | Subjects with nausea [1, 4]: 15% | Subjects with somnolence [1, 4]: 10% | Tolerability of single doses ([1]; both studies, incl. 14C‐labeled analogues): well‐tolerated | Serious or severe TEAEs ([1]; either study): no serious or severe TEAEs | Clinical laboratory assessments, vital signs parameters, ECG measurements, physical examinations ([1]; following either treatment): no clinically significant findings | Effect of deuteration on binding to VMAT2 (VMAT2): did not change the binding | Patients requiring dose reduction for intolerability [2]: 44% | BDDCS classification [3]: Class II
